Measurements: ChEMBL document CHEMBL4680074, “Structure and Property Guided Design in the Identification of PRMT5 Tool Compound EPZ015666” (ACS Med Chem Lett, 2016)

Key:
[1] = biological target: PRMT5/MEP50 complex (Homo sapiens, UniProt O14744); experiment: Inhibition of human full length FLAG-tagged PRMT5/human His6-tagged MEP50 expressed in baculovirus-infected Sf9 cells assessed as reduction in tritium incorporation into peptide substrate using human Histone H4 (1 to 15 residues) and [3H]SAM as substrate preincubated with enzyme and H4 for 30 mins followed by [3H]SAM addition and measured after 120 mins by radioactive flashplate assay
[2] = biological target: Protein arginine N-methyltransferase 5 (Homo sapiens, UniProt O14744); experiment: Inhibition of PRMT5 in human Z138 cells assessed as reduction in symmetrical dimethylation of arginine containing substrate using SmD3 as substrate incubated for 4 days by In-cell western assay; format: cell-based
[3] = system: Z-138; experiment: Antiproliferative activity against human Z138 cells incubated for 5 days by cell titer-glo assay; format: functional, cell-based; settings: Z-138, 120 h
[4] = Protein binding in CD-1 mouse plasma; format: ADME, cell-free; settings: read-out: PPB (converted)
[5] = Time during which unbound drug concentration exceeds IC90 for inhibition of PRMT5 in human Z138 cells in CD-1 mouse at 100 mg/kg, po; format: organism-based; settings: in vivo
Outline: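 Male CD-1 mice received single oral doses of 10 and 100 mg/kg, and plasma concentration was profiled over time. Unbound concentration was compared with the cellular methyl-mark IC90 after correction for plasma protein binding in mouse plasma. The value is the time this unbound level stayed at or above that IC90.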

Chain of Protein arginine N-methyltransferase 5 (O14744 whole entry): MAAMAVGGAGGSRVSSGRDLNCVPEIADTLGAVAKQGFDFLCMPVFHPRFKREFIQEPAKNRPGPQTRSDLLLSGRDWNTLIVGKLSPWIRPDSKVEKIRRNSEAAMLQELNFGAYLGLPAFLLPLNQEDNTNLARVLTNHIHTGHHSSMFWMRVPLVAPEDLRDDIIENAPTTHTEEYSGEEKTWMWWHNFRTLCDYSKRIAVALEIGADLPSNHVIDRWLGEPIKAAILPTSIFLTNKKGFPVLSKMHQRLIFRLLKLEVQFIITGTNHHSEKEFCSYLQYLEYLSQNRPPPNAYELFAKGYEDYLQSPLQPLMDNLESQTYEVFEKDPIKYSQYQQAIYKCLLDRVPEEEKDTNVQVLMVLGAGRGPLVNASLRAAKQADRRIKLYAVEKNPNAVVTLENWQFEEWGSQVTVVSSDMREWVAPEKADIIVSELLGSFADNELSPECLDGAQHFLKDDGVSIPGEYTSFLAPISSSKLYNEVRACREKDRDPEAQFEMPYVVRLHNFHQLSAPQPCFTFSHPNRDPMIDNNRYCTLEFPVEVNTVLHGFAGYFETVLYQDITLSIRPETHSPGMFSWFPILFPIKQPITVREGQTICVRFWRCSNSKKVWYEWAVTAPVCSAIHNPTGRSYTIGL
Chain of PRMT5/MEP50 complex (O14744 whole entry, the tested form may be a part): as the sequence (O14744 whole entry) above
Chain of PRMT5/MEP50 complex (Q9BQA1 whole entry, further chain, the tested form may be a part): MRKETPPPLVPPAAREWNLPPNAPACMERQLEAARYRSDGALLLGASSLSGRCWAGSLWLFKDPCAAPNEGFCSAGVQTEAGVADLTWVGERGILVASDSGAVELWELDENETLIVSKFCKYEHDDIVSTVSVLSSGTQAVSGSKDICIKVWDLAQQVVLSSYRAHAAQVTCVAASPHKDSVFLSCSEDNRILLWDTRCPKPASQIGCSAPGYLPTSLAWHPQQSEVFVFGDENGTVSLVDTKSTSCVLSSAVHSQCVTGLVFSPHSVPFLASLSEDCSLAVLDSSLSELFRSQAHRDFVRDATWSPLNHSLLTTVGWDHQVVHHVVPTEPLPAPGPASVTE

| Structure (SMILES) | IC50 [1] | IC50 [2] | IC50 [3] | fraction unbound [4] | Time [5] |
| --- | --- | --- | --- | --- | --- |
| OC(COc1cccc(CNC2CCCC2)c1)CN1CCc2ccccc2C1 (stereo not given) | 326 nM | – | – | – | – |
| OC(COc1cccc(CNC2CCCC2)c1)CN1Cc2ccccc2C1 (stereo not given) | 7450 nM | – | – | – | – |
| Cn1cnc2ccc(-c3ccnc(NCC(O)CN4CCc5ccccc5C4)c3)cc21 (stereo not given) | 33 nM | 180 nM | 2100 nM | – | – |
| O=C(NC[C@@H](O)CN1CCc2ccccc2C1)c1cccc(-c2ccccn2)c1 | 95 nM | 406 nM | 18700 nM | – | – |
| O=C(NC[C@H](O)CN1CCc2ccccc2C1)c1cccc(NC2CCOCC2)c1 | 18 nM | 13 nM | 384 nM | – | – |
| O=C(COc1cccc2cccnc12)NC[C@@H](O)CN1CCc2ccccc2C1 | 11 nM | 16 nM | 451 nM | – | – |
| O=C(COc1cccc2cccnc12)NC[C@H](O)CN1CCc2ccccc2C1 | 144 nM | 327 nM | 12600 nM | – | – |
| O=C(NC[C@H](O)CN1CCc2ccccc2C1)c1cccc(-c2ccccn2)c1 | 13 nM | 32 nM | 890 nM | – | – |
| Cn1cnc2ccc(-c3cccc(OCC(O)CN4CCc5ccccc5C4)c3)cc21 (stereo not given) | 73 nM | 435 nM | 4260 nM | – | – |
| COc1cc2c(cc1OC)CN(CC(O)COc1cccc(CNC3CCCC3)c1)CC2 (stereo not given) | > 50000 nM | – | – | – | – |
| O=C(NC[C@H](O)CN1CCc2ccccc2C1)c1cc(NC2COC2)ncn1 | – | – | – | 0.7 | 12 h |
| O=C(NC[C@H](O)CN1CCc2ccccc2C1)c1ccnc(NC2CCC2)c1 | – | – | 62 nM | – | – |
| CN(Cc1ccccc1)CC(O)COc1cccc(CNC2CCCC2)c1 (stereo not given) | 26800 nM | – | – | – | – |
| OC(COc1cccc(CNC2CCCC2)c1)CN1CCc2ccncc2C1 (stereo not given) | > 50000 nM | – | – | – | – |
| O=C(COc1cccc2cccnc12)NCC(O)CN1CCc2ccccc2C1 (racemic) | 23 nM | 36 nM | 428 nM | – | – |
| O=C(NCC(O)CN1CCc2ccccc2C1)c1cccc(-c2ccccn2)c1 (racemic) | 13 nM | 37 nM | 1680 nM | – | – |
